# Data published in ChEMBL document CHEMBL1671645, “Pharmacokinetics and absorption of posaconazole oral suspension under various gastric conditions in healthy volunteers” (Antimicrob Agents Chemother, 2009).
# Legend:
# [1] = Cmax in healthy human plasma at 400 mg administered as single dose suspension coadministered with nutritional supplement and 4 mg loperamide as two 2 mg tablets; format: ADME, organism-based; parameters: dose 400 mg; conditions: po
# Outline: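 Oral suspension (40 mg/ml) single dose with nutritional supplement plus loperamide 4 mg single dose, healthy volunteers, three-way crossover with 7–10-day washout. EDTA plasma drawn predose and 1–168 h postdose. LC-MS/MS assay (LLOQ 5.00 ng/ml). Noncompartmental parameters; Tmax reported as median (range).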
# [2] = AUC in fasted healthy human at 400 mg administered as single dose suspension after consumption of high fat meal; format: ADME, organism-based; conditions: plasma
# Outline: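 In a crossover of 12 healthy subjects, each took a single 400 mg oral suspension dose 5 min before, midway through (about 10 min into a 20-min meal), or 20 min after a high-fat meal of about 50 g fat. Plasma was drawn 0–168 h and measured by LC-MS/MS. Parameters are noncompartmental, with AUC to the last measurable time.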
# [3] = AUC in healthy human at 400 mg administered as single dose suspension coadministered with nutritional supplement; format: ADME, organism-based; conditions: plasma
# Outline: (§1)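 A three-way crossover in 13 healthy subjects gave one 400 mg oral suspension dose with a nutritional supplement, either alone, with metoclopramide 10 mg orally three times daily on the day before and the day of dosing, or with a single 4 mg dose of loperamide. Plasma was taken 0–168 h for LC-MS/MS. Analysis was noncompartmental.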
# [4] = Apparent volume of distribution in healthy human at 400 mg administered as single dose suspension coadministered with nutritional supplement and 10 mg metoclopramide; format: ADME, organism-based; conditions: in vivo, po, read-out: Vc/F; outline: as §1
# [5] = Cmax in fasted healthy human plasma at 400 mg administered as single dose suspension coadministered with acidic carbonated beverage; format: ADME, organism-based; parameters: dose 400 mg
# Outline: (§2)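 This was a four-way crossover in 12 healthy subjects with 7–10 day washouts. Each took one fasting 400 mg oral suspension dose, with 12 oz ginger ale and/or esomeprazole 40 mg once each morning on days −2 to 1, with dosing on day 1. Plasma was sampled 0–168 h and measured by LC-MS/MS (LLOQ 5.00 ng/ml). Analysis was noncompartmental, with CL/F = dose/AUC_I and V/F = (CL/F)/K.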
# [6] = Apparent volume of distribution in fasted healthy human at 400 mg administered as single dose suspension; format: ADME, organism-based; conditions: in vivo, read-out: Vc/F
# [7] = AUC in fasted healthy human at 400 mg administered as single dose suspension; format: ADME, organism-based; conditions: plasma
# Homo sapiens [8] = test: Toxicity in healthy human assessed as adverse events at 400 mg administered as single dose suspension coadministered with acidic carbonated beverage and proton pump inhibitor; format: organism-based; parameters: scale not given: the % may be the effect or the level left; conditions: in vivo
# Outline: (§3)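 Healthy volunteers monitored for adverse events, vital signs, clinical laboratory values and 12-lead ECG. Adverse events tabulated by body system or organ class and severity and summarized by treatment across the crossover regimens.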
# [9] = Cmax in plasma in hematopoietic stem cell transplant recipient human with GVHD; format: ADME, organism-based
# Homo sapiens [10] = test: Toxicity in healthy human assessed as dizziness at 400 mg administered as single dose suspension coadministered with nutritional supplement; format: organism-based; conditions: in vivo
# Outline: (§4)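 Three-way randomized crossover in 13 healthy volunteers with a 7- to 10-day washout. Each period was one 400-mg oral posaconazole suspension dose with a nutritional supplement. Metoclopramide 10 mg was given orally three times daily on the day before and the day of dosing; loperamide was a single 4 mg. Safety was assessed from adverse events, tabulated by body system and severity per treatment.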
# [11] = Apparent total body clearance in fasted healthy human at 400 mg administered as single dose suspension coadministered with acidic carbonated beverage; format: ADME, organism-based; conditions: in vivo; outline: as §2
# [12] = Cmax in healthy human plasma at 400 mg administered as single dose suspension coadministered with nutritional supplement and 10 mg metoclopramide; format: ADME, organism-based; parameters: dose 400 mg; outline: as §1
# Homo sapiens [13] = test: Toxicity in healthy human assessed as headache at 400 mg BID, po administered as suspension for 7 days coadministered with nutritional supplement; format: organism-based; conditions: in vivo, 168 h
# Outline: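 Healthy volunteers (n = 12) took oral posaconazole suspension (40 mg/ml) for 7 days in a four-way randomized crossover with a 14- to 21-day washout. Subjects stayed fasted throughout, with nonfat snacks up to 800 cal/day allowed. Where given, Boost was taken with each dose. Safety covered adverse events, vital signs, clinical labs and 12-lead ECG, with AEs tabulated by body system and severity per treatment.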
# Homo sapiens [14] = test: Apparent total body clearance in fasted healthy human at 200 mg QID, po administered as suspension for 7 days; format: ADME, organism-based; conditions: in vivo, 168 h
# Outline: (§5)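 Twelve healthy subjects took oral suspension for 7 days as 400 mg BID or 200 mg QID, either fasting or with a Boost-type nutritional supplement, in a crossover with 14–21 day washouts. Nonfat snacks of 800 cal/day or less were allowed. Plasma was sampled 0–168 h after the day-7 morning dose only and analysed by LC-MS/MS. AUC is AUC_τ, normalized to dose.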
# [15] = Tmax in fasted healthy human at 400 mg administered as single dose suspension coadministered with acidic carbonated beverage; format: ADME, organism-based; conditions: in vivo
# Outline: (§6)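 Single oral suspension dose in fasting healthy volunteers, alone, with 12 oz ginger ale, after esomeprazole 40 mg once each morning days −2 to 1, or both; four-way crossover, 7–10-day washout. EDTA plasma 0–168 h. LC-MS/MS (LLOQ 5.00 ng/ml). t1/2 = ln(2)/K from terminal log-linear regression; Tmax median.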
# [16] = Apparent volume of distribution in fasted healthy human at 400 mg administered as single dose suspension coadministered with proton pump inhibitor; format: ADME, organism-based; conditions: in vivo, read-out: Vc/F; outline: as §2
# [17] = Cmax in healthy human plasma at 200 mg QID, po administered as suspension for 7 days coadministered with nutritional supplement; format: ADME, organism-based; parameters: dose 200 mg, route oral; outline: as §5
# [18] = Apparent volume of distribution in healthy human at 400 mg administered as single dose suspension coadministered with nutritional supplement; format: ADME, organism-based; conditions: in vivo; outline: as §1
# [19] = Cmax in fasted healthy human plasma at 400 mg BID, po administered as suspension for 7 days; format: ADME, organism-based; parameters: dose 400 mg, route oral; outline: as §5
# [20] = Half life in fasted healthy human at 400 mg administered as single dose suspension coadministered with acidic carbonated beverage and proton pump inhibitor; format: ADME, organism-based; conditions: in vivo; outline: as §6
# [21] = AUC in fasted healthy human at 400 mg administered as single dose suspension coadministered with acidic carbonated beverage; format: ADME, organism-based; conditions: plasma; outline: as §2
# Homo sapiens [22] = test: Apparent total body clearance in fasted healthy human at 400 mg BID, po administered as suspension for 7 days; format: ADME, organism-based; conditions: in vivo, 168 h; outline: as §5
# Homo sapiens [23] = test: Toxicity in healthy human assessed as asthenia at 400 mg BID, po administered as suspension for 7 days; format: organism-based; conditions: in vivo, 168 h; outline: as §3
# [24] = Apparent total body clearance in healthy human at 400 mg administered as single dose suspension coadministered with nutritional supplement; format: ADME, organism-based; conditions: in vivo; outline: as §1
# Homo sapiens [25] = test: Toxicity in healthy human assessed as nausea at 400 mg administered as single dose suspension coadministered with nutritional supplement and 10 mg metoclopramide; format: organism-based; conditions: in vivo; outline: as §4
# Homo sapiens [26] = test: Toxicity in healthy human assessed as adverse events at 200 mg QID, po administered as suspension for 7 days; format: organism-based; conditions: in vivo, 168 h; outline: as §3
# [27] = Half life in fasted healthy human at 200 mg QID, po administered as suspension for 7 days; format: ADME, organism-based; conditions: in vivo
# Outline: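 Healthy volunteers given oral suspension (40 mg/ml) for 7 days, fasted or with nutritional supplement (Boost); four-way crossover, 14–21-day washout, nonfat snacks ≤800 cal/day allowed. On day 7 only the morning dose was given; plasma sampled predose to 168 h after it. LC-MS/MS (LLOQ 5.00 ng/ml). t1/2 = ln(2)/K from log-linear terminal slope; Tmax as median.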
# [28] = Cmax in plasma in hematopoietic stem cell transplant recipient human with GVHD and diarrhea; format: ADME, organism-based
smiles,measurement,setting,value
CC[C@@H]([C@H](C)O)n1ncn(-c2ccc(N3CCN(c4ccc(OC[C@@H]5CO[C@@](Cn6cncn6)(c6ccc(F)cc6F)C5)cc4)CC3)cc2)c1=O [POSACONAZOLE],Cmax,[1],294 ng/mL
same,AUC,[2],21000 ng·h/mL
same,AUC,[3],8960 ng·h/mL
same,Vd/F,[4],2280 L
same,Cmax,[5],286 ng/mL
same,Vd/F,[6],3330 L
same,AUC,[7],4280 ng·h/mL
same,Activity,Homo sapiens [8],25%
same,Cmax,[9],1460 ng/mL
same,Activity,Homo sapiens [10],15%
same,CL/F,[11],870 mL/min
same,Cmax,[12],232 ng/mL
same,Activity,Homo sapiens [13],25%
same,CL/F,Homo sapiens [14],21.2 L/h
same,Tmax,[15],4 h
same,Vd/F,[16],4350 L
same,Cmax,[17],2160 ng/mL
same,Vd/F,[18],1660 L
same,Cmax,[19],982 ng/mL
same,half-life,[20],27.8 h
same,AUC,[21],9610 ng·h/mL
same,CL/F,Homo sapiens [22],54.6 L/h
same,Activity,Homo sapiens [23],25%
same,CL/F,[24],823 mL/min
same,Activity,Homo sapiens [25],23%
same,Activity,Homo sapiens [26],75%
same,half-life,[27],34.7 h
same,Cmax,[28],623 ng/mL
